Assay results from ChEMBL document CHEMBL4177770, “Discovery of MK-6169, a Potent Pan-Genotype Hepatitis C Virus NS5A Inhibitor with Optimized Activity against Common Resistance-Associated Substitutions” (J Med Chem, 2018).
Substitutions are numbered along the chain they refer to.

Columns and labels:
[1] = molecular target: T1, Nonstructural protein 5A (Hepatitis C virus) (UniProt Q5L478); experiment: Inhibition of NS5A in HCV genotype 1a infected in HuH7 replicon cells assessed as decrease in viral replication after 3 days by RT-PCR method; type: cell-based; settings: Hepatitis C virus subtype 1a
T1 sequence (whole entry): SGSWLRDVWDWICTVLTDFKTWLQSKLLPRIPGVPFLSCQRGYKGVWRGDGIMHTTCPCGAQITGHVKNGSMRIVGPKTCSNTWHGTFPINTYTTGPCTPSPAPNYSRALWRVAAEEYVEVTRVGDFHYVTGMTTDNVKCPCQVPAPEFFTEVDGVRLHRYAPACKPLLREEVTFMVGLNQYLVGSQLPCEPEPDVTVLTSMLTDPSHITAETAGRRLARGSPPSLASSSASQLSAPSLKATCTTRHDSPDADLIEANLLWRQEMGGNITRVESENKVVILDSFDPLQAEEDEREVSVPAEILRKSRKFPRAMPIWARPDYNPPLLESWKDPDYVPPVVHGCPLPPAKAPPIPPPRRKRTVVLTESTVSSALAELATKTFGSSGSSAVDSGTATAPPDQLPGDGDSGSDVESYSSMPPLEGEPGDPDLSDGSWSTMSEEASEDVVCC

[2] = molecular target: T1, Nonstructural protein 5A (Hepatitis C virus); experiment: Inhibition of NS5A in HCV genotype 1b infected in HuH7 replicon cells assessed as decrease in viral replication after 3 days by RT-PCR method; type: cell-based; settings: Hepatitis C virus subtype 1b
[3] = molecular target: T1, Nonstructural protein 5A (Hepatitis C virus); experiment: Inhibition of NS5A L31M mutant in HCV genotype 2b infected in HuH7 replicon cells assessed as decrease in viral replication after 3 days by RT-PCR method; type: cell-based; settings: Hepatitis C virus subtype 2b
[4] = molecular target: T1, Nonstructural protein 5A (Hepatitis C virus); experiment: Inhibition of NS5A in HCV genotype 3a infected in HuH7 replicon cells assessed as decrease in viral replication after 3 days by RT-PCR method; type: cell-based; settings: Hepatitis C virus subtype 3a
[5] = molecular target: T1, Nonstructural protein 5A (Hepatitis C virus); experiment: Inhibition of NS5A in HCV genotype 4a infected in HuH7 replicon cells assessed as decrease in viral replication after 3 days by RT-PCR method; type: cell-based; settings: Hepatitis C virus subtype 4a
[6] = tested on: T2, Nonstructural protein 5A (Hepatitis C virus), Q5L478 [Y93H]; experiment: Inhibition of NS5A Y93H mutant in HCV genotype 1a infected in HuH7 replicon cells assessed as decrease in viral replication after 3 days by RT-PCR method; type: cell-based; settings: Hepatitis C virus subtype 1a
T2 sequence (whole entry): T1 sequence (whole entry) with Y93H

[7] = molecular target: T1, Nonstructural protein 5A (Hepatitis C virus); experiment: Inhibition of NS5A L31V mutant in HCV genotype 1a infected in HuH7 replicon cells assessed as decrease in viral replication after 3 days by RT-PCR method; type: cell-based; settings: Hepatitis C virus subtype 1a
[8] = Half life in Wistar Han rat at 2 mg/kg, iv by LC/MS method; type: ADME, organism-based; settings: in vivo
Summary of the method: (§1)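 Male Wistar Han rats, two per group, dosed IV at 2 mg/kg in 60% PEG200. Plasma was obtained by centrifuging the blood, and compound concentrations were measured by LC/MS.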

[9] = Half life in Beagle dog at 1 mg/kg, iv by LC/MS method; type: ADME, organism-based, Canis lupus familiaris; settings: in vivo
Summary of the method: (§2)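 Beagle dogs, two animals per group, dosed IV at 1 mg/kg in 60% PEG200. Plasma was prepared from collected blood by centrifugation, and compound was quantified by LC/MS.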

[10] = Clearance in Wistar Han rat at 2 mg/kg, iv by LC/MS method; type: ADME, organism-based; settings: in vivo; summary of the method: as §1
[11] = Clearance in Beagle dog at 1 mg/kg, iv by LC/MS method; type: ADME, organism-based, Canis lupus familiaris; settings: in vivo; summary of the method: as §2
[12] = AUC in Wistar Han rat at 10 mg/kg, po by LC/MS method; type: ADME, organism-based; settings: in vivo
Summary of the method: (§3)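 Male Wistar Han rats, two per dosing group, dosed orally at 10 mg/kg in 10% TWEEN. Plasma was separated from collected blood by centrifugation and analysed by LC/MS.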

[13] = AUC in Beagle dog at 5 mg/kg, po by LC/MS method; type: ADME, organism-based, Canis lupus familiaris; settings: in vivo
Summary of the method: (§4)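 Beagle dogs, two animals per dosing group. Oral dose was given in 10% TWEEN. Blood was collected and spun to plasma, and plasma compound levels were measured by LC/MS.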

[14] = Cmax in Wistar Han rat at 10 mg/kg, po by LC/MS method; type: ADME, organism-based; set-up: dose 10 mg/kg, route oral; settings: in vivo; summary of the method: as §3
[15] = Cmax in Beagle dog at 5 mg/kg, po by LC/MS method; type: ADME, organism-based, Canis lupus familiaris; set-up: dose 5 mg/kg, route oral; settings: in vivo; summary of the method: as §4
[16] = Drug level in Wistar Han rat at 10 mg/kg, po measured at 24 hrs by LC/MS method; type: ADME, organism-based; settings: in vivo, read-out: Drug uptake; summary of the method: as §3
[17] = Drug level in Beagle dog at 5 mg/kg, po measured at 24 hrs by LC/MS method; type: ADME, organism-based, Canis lupus familiaris; settings: in vivo, read-out: Drug uptake; summary of the method: as §4
[18] = Oral bioavailability in Wistar Han rat at 10 mg/kg by LC/MS method; type: ADME, organism-based; settings: in vivo; summary of the method: as §3
[19] = Oral bioavailability in Beagle dog at 5 mg/kg by LC/MS method; type: ADME, organism-based, Canis lupus familiaris; settings: in vivo; summary of the method: as §4
[20] = Tmax in Wistar Han rat at 10 mg/kg, po by LC/MS method; type: ADME, organism-based; settings: in vivo; summary of the method: as §3
[21] = MRT in Wistar Han rat at 10 mg/kg, po by LC/MS method; type: ADME, organism-based; settings: in vivo; summary of the method: as §3
[22] = AUC in Wistar Han rat at 100 mg/kg, po by LC/MS method; type: ADME, organism-based; settings: in vivo
Summary of the method: (§5)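 Single rising oral dose study in fed male Wistar Han rats, dosed PO in 10% TWEEN at the indicated doses. Plasma was obtained by centrifuging the blood, and compound levels were determined by LC/MS.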

[23] = Cmax in Wistar Han rat at 100 mg/kg, po by LC/MS method; type: ADME, organism-based; set-up: dose 100 mg/kg, route oral; settings: in vivo; summary of the method: as §5
[24] = Drug level in Wistar Han rat at 100 mg/kg, po measured at 24 hrs by LC/MS method; type: ADME, organism-based; settings: in vivo, read-out: Drug uptake; summary of the method: as §5
[25] = Tmax in Wistar Han rat at 100 mg/kg, po by LC/MS method; type: ADME, organism-based; settings: in vivo; summary of the method: as §5
[26] = MRT in Wistar Han rat at 100 mg/kg, po by LC/MS method; type: ADME, organism-based; settings: in vivo; summary of the method: as §5
[27] = AUC in Wistar Han rat at 300 mg/kg, po by LC/MS method; type: ADME, organism-based; settings: in vivo; summary of the method: as §5
[28] = Cmax in Wistar Han rat at 300 mg/kg, po by LC/MS method; type: ADME, organism-based; set-up: dose 300 mg/kg, route oral; settings: in vivo; summary of the method: as §5
[29] = Drug level in Wistar Han rat at 300 mg/kg, po measured at 24 hrs by LC/MS method; type: ADME, organism-based; settings: in vivo, read-out: Drug uptake; summary of the method: as §5
[30] = Tmax in Wistar Han rat at 300 mg/kg, po by LC/MS method; type: ADME, organism-based; settings: in vivo; summary of the method: as §5
[31] = MRT in Wistar Han rat at 300 mg/kg, po by LC/MS method; type: ADME, organism-based; settings: in vivo; summary of the method: as §5
[32] = tested on: Hepatitis C virus subtype 1a; experiment: Resistance ratio of EC90 for NS5A L31V mutant in HCV genotype 1a infected in HuH7 replicon cells to EC90 for NS5A in HCV genotype 1a infected in HuH7 replicon cells; type: cell-based
[33] = tested on: Hepatitis C virus subtype 1a; experiment: Resistance ratio of EC90 for NS5A Y93H mutant in HCV genotype 1a infected in HuH7 replicon cells to EC90 for NS5A in HCV genotype 1a infected in HuH7 replicon cells; type: cell-based
[34] = Resistance ratio of EC90 for NS5A in HCV genotype 1b infected in HuH7 replicon cells to EC90 for NS5A in HCV genotype 1a infected in HuH7 replicon cells; type: cell-based
[35] = Resistance ratio of EC90 for NS5A L31M mutant in HCV genotype 2b infected in HuH7 replicon cells to EC90 for NS5A in HCV genotype 1a infected in HuH7 replicon cells; type: cell-based
[36] = Resistance ratio of EC90 for NS5A in HCV genotype 3a infected in HuH7 replicon cells to EC90 for NS5A in HCV genotype 1a infected in HuH7 replicon cells; type: cell-based
[37] = Resistance ratio of EC90 for NS5A in HCV genotype 4a infected in HuH7 replicon cells to EC90 for NS5A in HCV genotype 1a infected in HuH7 replicon cells; type: cell-based

COC(=O)N[C@H](C(=O)N1CCC[C@H]1c1ncc(-c2cc(F)c3c(c2)O[C@@H](c2ccc(C4CC4)s2)n2c-3cc3cc(-c4cnc([C@@H]5CCCN5C(=O)[C@@H](NC(=O)OC)C5CCOCC5)[nH]4)ccc32)[nH]1)C(C)C
EC90 [1]: 4 pM
EC90 [2]: 5 pM
EC90 [3]: 14 pM
EC90 [4]: 8 pM
EC90 [5]: 5 pM
EC90 [6]: 18 pM
EC90 [7]: 6 pM
half-life [8]: 4 h
half-life [9]: 4.2 h
clearance [10]: 18 mL/min/kg
clearance [11]: 4 mL/min/kg
AUC [12]: 0.14 to 0.29 µM·h
AUC [13]: 2.61 µM·h
Cmax [14]: 34 to 20000 nM
Cmax [15]: 460 nM
concentration at 24 h [16]: 2 to 1000 nM
concentration at 24 h [17]: 22 nM
bioavailability [18]: 3.1%
bioavailability [19]: 11%
Tmax [20]: 3 h
MRT [21]: 7.9 h
AUC [22]: 1.64 µM·h
Cmax [23]: 200 nM
concentration at 24 h [24]: 11 nM
Tmax [25]: 4 h
MRT [26]: 8.3 h
AUC [27]: 3.99 µM·h
Cmax [28]: 360 nM
concentration at 24 h [29]: 32 nM
Tmax [30]: 4 h
MRT [31]: 9.9 h
Ratio [32]: < 10
Ratio [33]: < 10
Ratio [34]: < 10
Ratio [35]: < 10
Ratio [36]: < 10
Ratio [37]: < 10

COC(=O)N[C@H](C(=O)N1CCC[C@H]1c1ncc(-c2cc(F)c3c(c2)O[C@@H](c2ccc(C4CC4)s2)n2c-3cc3cc(-c4cnc([C@@H]5CCCN5C(=O)[C@@H](NC(=O)OC)C5C[C@@H](C)O[C@H](C)C5)[nH]4)ccc32)[nH]1)C(C)C (stereo partly drawn)
EC90 [1]: 4 pM
EC90 [2]: 4 pM
EC90 [3]: 12 pM
EC90 [4]: 7 pM
EC90 [5]: 7 pM
EC90 [6]: 15 pM
EC90 [7]: 4 pM
half-life [8]: 3.6 h
half-life [9]: 11.3 h
clearance [10]: 11 mL/min/kg
clearance [11]: 2.6 mL/min/kg
AUC [12]: 0.31 to 0.93 µM·h
AUC [13]: 5.05 µM·h
Cmax [14]: 50 to 119 nM
Cmax [15]: 640 nM
concentration at 24 h [16]: 1 to 4 nM
concentration at 24 h [17]: 87 nM
bioavailability [18]: 6.3%
bioavailability [19]: 18.7%
Tmax [20]: 3 h
MRT [21]: 6 h
AUC [22]: 2.07 µM·h
Cmax [23]: 240 nM
concentration at 24 h [24]: 9 nM
Tmax [25]: 3 h
MRT [26]: 7.6 h
AUC [27]: 5.58 µM·h
Cmax [28]: 510 nM
concentration at 24 h [29]: 29 nM
Tmax [30]: 7 h
MRT [31]: 9.3 h
